The source made the active and inactive calls. No cut-off for these calls is given here.
Assays:
[1] = Cytotoxicity against human A549 cells assessed as decrease in cell viability after 48 hrs by MTT assay; assay type: functional, cell-based; details: A549, 48 h
How it was run: (§1)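 A549 lung and A2780 ovarian human carcinoma cells were treated for 48 h, and viability was read by MTT assay. IC50 values are given as mean ± standard error of three independent experiments.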

[2] = Cytotoxicity against human A2780 cells assessed as decrease in cell viability after 48 hrs by MTT assay; assay type: functional, cell-based; details: A2780, 48 h; how it was run: as §1
[3] = Cell cycle arrest in human A549 cells assessed as accumulation at G2/M phase at 25 uM after 20 hrs by propidium iodide staining based flow cytometry; assay type: functional
How it was run: (§2)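 A549 cells grown 20 h with compound across 20 nM to 25 μM; DMSO as negative and paclitaxel (30−50 nM) as positive control; DNA content histograms by flow cytometry give percent of cells in each cell cycle phase.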

[4] = Cell cycle arrest in human A549 cells assessed as decrease in G1 phase population at 25 uM after 20 hrs by propidium iodide staining based flow cytometry; assay type: functional; how it was run: as §2
A549 [5] = assay: Binding affinity to alpha-tubulin in human A549 cells assessed as induction of microtubule depolymerization by measuring formation of abnormal type 4 spindles at 50 uM after 24 hrs by immunofluorescence microscopy; assay type: cell-based
How it was run: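 A549 cells exposed 24 h, DMSO vehicle control; microtubules stained with DM1A anti-α-tubulin monoclonal antibody and DNA with Hoechst 33342; cytoplasmic microtubule network and mitotic spindle morphology scored by immunofluorescence microscopy.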

Homo sapiens [6] = species on record: Homo sapiens; assay: Inhibition of 2-methoxy-5-(2,3,4-trimethoxyphenyl)-2,4,6-cycloheptatrien-1-one binding to colchicine binding site of tubulin (unknown origin) at 10 uM by fluorescence assay
How it was run: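 Fluorescence emission spectra were recorded at 350 nm excitation for 10 μM purified tubulin plus 10 μM MTC (a colchicine-site probe), with 10 μM test compound. Reference spectra were MTC with tubulin alone and MTC alone. The result is the percent decrease in MTC fluorescence.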

[7] = Cell cycle arrest in human A549 cells assessed as accumulation at G2/M phase at 100 nM after 20 hrs by propidium iodide staining based flow cytometry; assay type: functional
How it was run: (§3)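 A549 cells were grown for 20 h with compound across 20 nM to 25 μM. DMSO was the negative control and paclitaxel (30−50 nM) the positive control. The percentage of cells in each cell-cycle phase was determined from flow cytometry DNA histograms.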

Homo sapiens [8] = species on record: Homo sapiens; assay: Inhibition of tubulin assembly (unknown origin) assessed as decrease in pelleted microtubules up to 40 uM after 20 mins
How it was run: (§4)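 Purified tubulin was assembled at 30 μM, above its 3.3 μM critical concentration, in the presence of compound. The resulting microtubules were pelleted by mild centrifugation to quantify assembly.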

[9] = (§5) Inhibition of 2-methoxy-5-(2,3,4-trimethoxyphenyl)-2,4,6-cycloheptatrien-1-one binding to colchicine binding site of tubulin (unknown origin) by fluorescence spectroscopic analysis; parameters: species or system Homo sapiens
How it was run: (§6)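 Tubulin binding constants (Kb) were obtained from a competition assay against the colchicine-site fluorescent probe MTC, assuming 1:1 stoichiometry.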

Homo sapiens [10] = species on record: Homo sapiens; assay: as §5; how it was run: as §6
A549 [11] = assay: Binding affinity to alpha-tubulin in human A549 cells assessed as induction of microtubule depolymerization by measuring formation of abnormal type 4 spindles at 100 nM after 24 hrs by immunofluorescence microscopy; assay type: cell-based
How it was run: (§7)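 A549 cells were exposed to compound or DMSO vehicle for 24 h. They were then stained with DM1A anti-α-tubulin monoclonal antibody for microtubules and Hoechst 33342 for DNA. Cytoplasmic microtubule networks and mitotic spindle morphology, including abnormal type IV ball-shaped spindles, were examined by immunofluorescence microscopy.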

Homo sapiens [12] = species on record: Homo sapiens; assay: Binding affinity to tubulin alpha/beta dimer (unknown origin) at 300 uM by STD-NMR method
[13] = Cell cycle arrest in human A549 cells assessed as decrease in G1 phase population at 100 nM after 20 hrs by propidium iodide staining based flow cytometry; assay type: functional; how it was run: as §3
Homo sapiens [14] = species on record: Homo sapiens; assay: Inhibition of tubulin assembly (unknown origin) assessed as decrease in pelleted microtubules up to 30 uM after 20 mins; how it was run: as §4
Homo sapiens [15] = species on record: Homo sapiens; assay: Binding affinity to tubulin alpha/beta dimer (unknown origin) at 100 uM by STD-NMR method
Homo sapiens [16] = species on record: Homo sapiens; assay: Binding affinity to tubulin alpha/beta dimer (unknown origin) by TR-NOESY NMR spectroscopy
[17] = Cell cycle arrest in human A549 cells assessed as accumulation at G2/M phase at 1 uM after 20 hrs by propidium iodide staining based flow cytometry; assay type: functional; how it was run: as §3
[18] = Cell cycle arrest in human A549 cells assessed as decrease in G1 phase population at 1 uM after 20 hrs by propidium iodide staining based flow cytometry; assay type: functional; how it was run: as §3
A549 [19] = assay: Binding affinity to alpha-tubulin in human A549 cells assessed as induction of microtubule depolymerization by measuring formation of abnormal type 4 spindles at 1 uM after 24 hrs by immunofluorescence microscopy; assay type: cell-based; how it was run: as §7

Row | SMILES | IC50 [1] [nM] | IC50 [2] [nM] | Activity [3] | Activity [4] | Activity (A549 [5]) | inhibition (Homo sapiens [6]) | Activity [7] | inhibition (Homo sapiens [8]) [%] | Kd [9] [nM] | Kb (Homo sapiens [10]) [×10⁵ /M] | Activity (A549 [11]) | Activity (Homo sapiens [12]) | Activity [13] | inhibition (Homo sapiens [14]) | Activity (Homo sapiens [15]) | Activity (Homo sapiens [16]) | Activity [17] | Activity [18] | Activity (A549 [19])
1 | COc1c2c(cc3c1OCO3)[C@@H](c1ccc3c(c1)OCO3)[C@@H]1C(=O)OC[C@@H]1C2 | 8670 | 12900 | Active | Active | Active | Active |  |  |  |  |  |  |  |  |  |  |  |  | 
2 | COc1cc([C@@H]2c3cc4c(cc3[C@H](O)[C@H]3COC(=O)[C@H]23)OCO4)cc(OC)c1OC [PODOFILOX] | 15 | 18 |  |  |  | 68% | 70 to 80% | > 80 | 54 | 185 | Active | Active |  |  |  |  |  |  | 
3 | COc1ccc([C@@H]2c3cc4c(c(OC)c3C[C@H]3COC(=O)[C@@H]32)OCO4)cc1OC | 33 | 84 |  |  |  | 43% | Active |  | 850 | 11.8 | Active |  | Active | Active | Active | Active |  |  | 
4 | COc1cc(C2=C3C(=O)OC[C@@H]3[C@@H](OC(C)=O)c3cc4c(cc32)OCO4)cc(OC)c1OC | 263 | 587 |  |  |  | 17% |  |  |  |  |  |  |  | Active |  |  | Active | Active | Active
5 | COc1cc([C@@H]2c3cc4c(cc3[C@H](OC(C)=O)[C@H]3COC(=O)[C@H]23)OCO4)cc(OC)c1OC | 25 | 34 |  |  |  | 65% | Active | > 80 | 58 | 170 | Active |  | Active |  | Active |  |  |  | 

— ChEMBL document CHEMBL3871270, “Structural and Biochemical Characterization of the Interaction of Tubulin with Potent Natural Analogues of Podophyllotoxin” (J Nat Prod, 2016)
